The source of these data is PubChem BioAssay.

The nature of test [1]: hit retest on RPL19A-GFP reporter strain – cell-based, S. cerevisiae, flow cytometry, cherry picks, mother/daughter gates, confirmation (AID 2270;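 active = GFP response below 50% of the DMSO control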). To be noted: 3 h, at 10 µM, stronger effect = lower value, 100 = same GFP as DMSO wells. (In flow cytometry, cells or beads pass a laser one at a time.)
Test [2] in a line: yeast TOR pathway reporter LAP4-GFP change – cell-based, cherry picks, flow cytometry, mother/daughter gates, confirmation (AID 2271;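 active = GFP response above 150% of the DMSO control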;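 also: ratio of sample to DMSO plate mean so 100% equals DMSO level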). To be noted: S. cerevisiae LAP4-GFP strain, 3 h, at 10 µM, stronger effect = higher value, 100 means same as DMSO control. The essentials: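 Material: Alexa Fluor 633-labelled Saccharomyces cerevisiae GFP-fusion strain, single-plex | Amount: Yeast cells seeded at OD600 of 0.2 | Buffer or medium: SC growth medium | Schedule: 3 h exposure, 30 °C | Measured by: HT flow cytometry, GFP fluorescence channel | Evaluation: % GFP response vs DMSO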

Test [3] is described as follows: TOR pathway reporter MEP2-GFP, retest of hits – S. cerevisiae, flow cytometry GFP, cherry picks, confirmation (AID 2272;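 active = GFP response above 150% of the DMSO control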;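 also: ratio of well signal to plate DMSO mean so 100% equals DMSO level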). To be noted: S. cerevisiae MEP2-GFP strain, 3 h, at 10 µM, stronger effect = higher value.
Test [4] is described as follows: yeast AGP1-GFP fluorescence change, single-dose – cell-based, flow cytometry, S. cerevisiae, cherry picks, confirmation (AID 2273).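 Also: median GFP channel fluorescence over the whole cell population gate.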 Conditions: S. cerevisiae AGP1-GFP strain, 3 h, at 10 µM.
Test [5] in a line: TOR pathway CIT2 reporter hit retest – S. cerevisiae, GFP fusion, cherry picks, mother/daughter gates, confirmation (AID 2274). To be noted: S. cerevisiae CIT2-GFP strain, flow cytometry, 3 h, at 10 µM, stronger effect = higher value.
Where [6] appears, read: measured here: daughter cell gate.
The mark [7] stands for this setting: measured here: mother cell gate.
Setting [8] is: measured here: daughter cell gate response.
Where [9] appears, read: measured here: mother cell gate response.

The structures appear in SMILES notation. Active and inactive are the calls of the source.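 The calls were made as follows, unless noted: active = GFP response above 150% of the DMSO level; inconclusive = fewer than 70 events counted for a yeast strain; inactive = the rest.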

Take `CCOC(=O)c1ccc(NC(=O)CCc2nc(-c3ccccc3)no2)cc1`: the GFP response vs DMSO in test [1] was 97.3% (inactive); in test [1] (setting [6]), 97%; in test [1] (setting [7]) it was 97.5%; in test [3] it was 106% (inactive). The GFP response relative to DMSO in test [2] is 107% (inactive); in test [2] (setting [8]) it was 107%; in test [2] (setting [9]) it was 108%. Besides, the GFP response, % of DMSO in test [4] is 99.3% (inactive); in test [5] it was 101% (inactive); in test [5] (setting [6]), 101%; in test [5] (setting [7]) it was 98.2%.
On to `Cc1[nH]n(-c2ccccc2)c(=O)c1/C=N/Nc1nncc(-c2ccccc2)n1`, for which the GFP response vs DMSO is 88.1% (inactive) in test [1], 85.8% in test [1] (setting [6]), 88.9% in test [1] (setting [7]) and 108% (inactive) in test [3]. The GFP response relative to DMSO in test [2] was 149% (inactive); in test [2] (setting [8]), 137%; in test [2] (setting [9]) it was 151%. The GFP response, % of DMSO in test [4] is 110% (inactive); in test [5], 86% (inactive); in test [5] (setting [6]), 84.1%; in test [5] (setting [7]) it was 83.8%.
For `Cc1cc(O)c(C(=O)/C=C/c2ccccc2O)c(=O)o1`, the GFP response vs DMSO in test [1] is 101% (inactive); in test [1] (setting [6]) it was 98.9%; in test [1] (setting [7]), 101%; in test [3], 105% (inactive). Further, the values for the GFP response relative to DMSO in test [2], in test [2] (setting [8]) and in test [2] (setting [9]) were 119% (inactive), 109% and 125%, respectively. Also, the GFP response, % of DMSO was 90.2% (inactive) in test [4], 89.8% (inactive) in test [5], 91.7% in test [5] (setting [6]) and 86.7% in test [5] (setting [7]).
Regarding `Cc1ccc(/C=C/C(=O)c2ccccc(=O)c2O)c(C)c1`, the GFP response vs DMSO in test [1] was 90.2% (inactive); in test [1] (setting [6]), 112%; in test [1] (setting [7]) it was 93.5%; in test [3] it was 137% (inactive). Besides, the GFP response relative to DMSO in test [2] is 152% (active); in test [2] (setting [8]), 146%; in test [2] (setting [9]) it was 158%. For the same compound, the GFP response, % of DMSO in test [4] was 84.3% (inactive); in test [5], 103% (inactive); in test [5] (setting [6]) it was 99.2%; in test [5] (setting [7]), 96.8%.
As for `Cc1ccc(N2C(=O)C3C4C=CC(CNC(=S)Nc5ccc(Cl)cc5)(O4)C3C2=O)cc1` (stereo not drawn), the GFP response vs DMSO is 102% (inactive) in test [1], 101% in test [1] (setting [6]), 100% in test [1] (setting [7]) and 102% (inactive) in test [3]. The GFP response relative to DMSO was 101% (inactive) in test [2], 103% in test [2] (setting [8]) and 102% in test [2] (setting [9]). Further, the GFP response, % of DMSO is 102% (inactive) in test [4], 99.1% (inactive) in test [5], 98.1% in test [5] (setting [6]) and 97.7% in test [5] (setting [7]).
As to `COc1ccccc1NC(=O)Cn1nnc(-c2ccccc2NC(=O)c2ccco2)n1`, the GFP response vs DMSO in test [1] was 95.9% (inactive); in test [1] (setting [6]) it was 96.1%; in test [1] (setting [7]) it was 96.6%; in test [3] it was 100% (inactive). Besides, the GFP response relative to DMSO in test [2] was 85.4% (inactive); in test [2] (setting [8]), 87.9%; in test [2] (setting [9]), 89%. The GFP response, % of DMSO is 95.4% (inactive) in test [4], 99.1% (inactive) in test [5], 98.1% in test [5] (setting [6]) and 99.8% in test [5] (setting [7]).
With `Cc1cccc(C)c1NC(=O)c1nc(S(=O)(=O)Cc2ccccc2)ncc1Cl`, the GFP response vs DMSO is 97.1% (inactive) in test [1], 96.4% in test [1] (setting [6]), 95.8% in test [1] (setting [7]) and 101% (inactive) in test [3]. The results for the GFP response relative to DMSO in test [2], in test [2] (setting [8]) and in test [2] (setting [9]) were 102% (inactive), 101% and 101%, respectively. Besides, the GFP response, % of DMSO is 102% (inactive) in test [4], 94.4% (inactive) in test [5], 92.3% in test [5] (setting [6]) and 93.8% in test [5] (setting [7]).
As for `O=C1C=CC(=O)N1c1ccc(Sc2ccc([N+](=O)[O-])cc2)cc1`, the GFP response vs DMSO is 74% (inactive) in test [1], 96.8% in test [1] (setting [6]), 61.1% in test [1] (setting [7]) and 125% (inactive) in test [3]. Further, the values for the GFP response relative to DMSO in test [2], in test [2] (setting [8]) and in test [2] (setting [9]) were 143% (inactive), 142% and 124%, respectively. Moreover, the GFP response, % of DMSO in test [4] was 106% (inactive); in test [5], 79.7% (inactive); in test [5] (setting [6]), 90.5%; in test [5] (setting [7]), 63.8%.
For the compound `Cc1cc(NCCN2CCOCC2)n2nc(C)c(-c3ccc(Cl)cc3)c2n1`, the GFP response vs DMSO was 97.1% (inactive) in test [1], 97% in test [1] (setting [6]), 95.8% in test [1] (setting [7]) and 108% (inactive) in test [3]. In addition, the GFP response relative to DMSO is 106% (inactive) in test [2], 101% in test [2] (setting [8]) and 109% in test [2] (setting [9]). The GFP response, % of DMSO in test [4] is 98.4% (inactive); in test [5], 100% (inactive); in test [5] (setting [6]), 99.3%; in test [5] (setting [7]) it was 99.3%.
In the case of `CC(=O)Nc1c(-c2ccc(F)cc2)nc2ccccn12`, the GFP response vs DMSO in test [1] is 97.6% (inactive); in test [1] (setting [6]) it was 99%; in test [1] (setting [7]), 95.8%; in test [3], 116% (inactive). Moreover, the GFP response relative to DMSO in test [2] is 106% (inactive); in test [2] (setting [8]) it was 110%; in test [2] (setting [9]), 108%. For the same compound, the GFP response, % of DMSO in test [4] is 106% (inactive); in test [5] it was 110% (inactive); in test [5] (setting [6]) it was 114%; in test [5] (setting [7]) it was 108%.
As for `Cc1ccc2[nH]c(C)c(/C=C/c3cc[n+](C)cc3)c2c1`, the GFP response vs DMSO in test [1] is 118% (inactive); in test [1] (setting [6]) it was 120%; in test [1] (setting [7]), 117%; in test [3], 268% (active). For the same compound, the values for the GFP response relative to DMSO in test [2], in test [2] (setting [8]) and in test [2] (setting [9]) were 198% (active), 210% and 190%, respectively. In addition, the GFP response, % of DMSO was 122% (inactive) in test [4], 223% (active) in test [5], 241% in test [5] (setting [6]) and 211% in test [5] (setting [7]).
As for `COc1ccc(C2CC(=O)C(C(c3ccc(O)cc3)C3C(=O)CC(c4ccc(OC)cc4)CC3=O)C(=O)C2)cc1` (stereo not drawn), the GFP response vs DMSO in test [1] was 100% (inactive); in test [1] (setting [6]), 101%; in test [1] (setting [7]) it was 101%; in test [3], 96.6% (inactive). In addition, the values for the GFP response relative to DMSO in test [2], in test [2] (setting [8]) and in test [2] (setting [9]) were 93.7% (inactive), 92% and 92%, respectively. The GFP response, % of DMSO is 101% (inactive) in test [4], 110% (inactive) in test [5], 110% in test [5] (setting [6]) and 109% in test [5] (setting [7]).
Take `CC(Oc1cccc(Cl)c1)C(=O)Nc1nc(-c2ccccn2)cs1` (stereo not drawn): the GFP response vs DMSO in test [1] is 105% (inactive); in test [1] (setting [6]), 97%; in test [1] (setting [7]), 103%; in test [3], 104% (inactive). Further, the GFP response relative to DMSO was 161% (active) in test [2], 140% in test [2] (setting [8]) and 167% in test [2] (setting [9]). Also, the GFP response, % of DMSO in test [4] was 90.8% (inactive); in test [5], 86.1% (inactive); in test [5] (setting [6]), 93.2%; in test [5] (setting [7]) it was 81.6%.
